As usually defined, the Ki is the equilibrium dissociation constant of an inhibitor or competing ligand from its target. Read a low Ki as higher affinity.

The target in test [1] is T1, Aromatic-L-amino-acid decarboxylase (Sus scrofa) (UniProt P80041).
T1 sequence (whole entry): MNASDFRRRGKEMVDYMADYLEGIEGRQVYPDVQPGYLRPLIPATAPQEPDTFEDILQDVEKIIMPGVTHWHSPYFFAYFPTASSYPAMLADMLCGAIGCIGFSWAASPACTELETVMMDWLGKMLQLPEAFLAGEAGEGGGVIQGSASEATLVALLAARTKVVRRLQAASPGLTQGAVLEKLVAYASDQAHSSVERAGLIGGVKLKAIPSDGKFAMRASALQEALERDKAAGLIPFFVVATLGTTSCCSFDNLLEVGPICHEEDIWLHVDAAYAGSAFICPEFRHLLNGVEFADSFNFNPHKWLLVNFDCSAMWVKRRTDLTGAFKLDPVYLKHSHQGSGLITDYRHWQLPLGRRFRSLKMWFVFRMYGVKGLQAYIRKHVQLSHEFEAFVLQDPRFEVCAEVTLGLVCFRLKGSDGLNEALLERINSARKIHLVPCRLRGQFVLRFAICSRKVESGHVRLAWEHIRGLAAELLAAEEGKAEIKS
Nature of the test: Relative inhibitory comparison to that of (+)D-m-Tyrosine.

The target of test [2] is T2, Aromatic-L-amino-acid decarboxylase (Sus scrofa, UniProt P80041).
T2 sequence (P80041 whole entry): T1 sequence (whole entry)
Nature of the test: Inhibitory activity against pig kidney L-aromatic amino acid decarboxylase (Dopa decarboxylase). The method in brief:
(§1)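 The enzyme was purified from pig kidney. The crude extract was clarified with Bioacryl-BP-1000 and centrifuged, then run over DEAE-cellulose, phenyl Sepharose CL-4B and Sephacryl S-300. Decarboxylase activity was measured by a continuous spectrophotometric CO₂-detection procedure using a commercial CO₂ kit. Inhibition was expressed as Ki.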

Test [3] addresses T2, Aromatic-L-amino-acid decarboxylase. In words: Inhibitory activity against pig kidney L-aromatic amino acid decarboxylase (Dopamine decarboxylase). In short, it runs like this: as §1

Regarding `N[C@]1(C(=O)O)C[C@@H]1c1cccc(O)c1`, in test [1], the Relative inhibition is 3. Besides, affinity in test [2] was put at a Ki of 330 µM.
The corresponding values for `N[C@@]1(C(=O)O)C[C@H]1c1cccc(O)c1` are 20.4 and 49 µM.
In turn, `NC1(C(=O)O)CC1c1cccc(O)c1` (single isomer, unassigned; (+)) [listing 1 of 2 here] came in with a Ki in test [3] of 22 µM.
In test [1], `NC1(C(=O)O)CC1c1cccc(O)c1` (single isomer, unassigned; (+)) [listing 2 of 2 here] had a Relative inhibition of 45.4.
For `NC1(C(=O)O)CC1c1cccc(O)c1` (single isomer, unassigned; (-)) [listing 1 of 2 here], the affinity in test [2], expressed as Ki, was 630 µM.
Turning to `NC1(C(=O)O)CC1c1cccc(O)c1` (single isomer, unassigned; (-)) [listing 2 of 2 here], in test [1], the Relative inhibition is 1.6.

For the origin of these results see ChEMBL document CHEMBL1126325, “Inhibition of pig kidney L-aromatic amino acid decarboxylase by 2,3-methano-m-tyrosines” (J Med Chem, 1992).
